Compounds with a hit are over-represented: about 4.2% of the library has one in this group of screens.
CTSL1 counter-1: cathepsin L1 inhibition, PFM18AAP counter-screen; inhibition, % at 5.96 µM; actives 0.49% (n = 300,000); recombinant F. hepatica cathepsin L1, Z-Leu-Arg-MCA fluorescence;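 active = inhibition above the mean of all tested compounds plus 3 SD, set per screening campaign, cut at about 17% in these data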;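 note: 0% = plate median of test compound wells and 100% = 1 µM Z-Phe-Ala-diazomethylketone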
HDAC3 inhib: inhibitors of human histone deacetylase 3 | recombinant HDAC3, fluorogenic peptide/trypsin coupled, fluorescence | O15379 | inhibition, % at 8.3 µM | actives 0.15% (n = 320,000) | AID 2718; in the data active = inhibition above about 26%, passing the limit was not always enough; inconclusive = no clear call, values can overlap the other calls
AHR act: activators of human aryl hydrocarbon receptor. AHR-responsive luciferase reporter cells, luminescence. activation, % at 5 µM. actives 2.5% (n = 320,000). AID 2796; in the data active = activation above about 47%;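 note: 0% = vehicle wells and 100% = reference agonist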
Target sequence (P35869 whole entry, looked up): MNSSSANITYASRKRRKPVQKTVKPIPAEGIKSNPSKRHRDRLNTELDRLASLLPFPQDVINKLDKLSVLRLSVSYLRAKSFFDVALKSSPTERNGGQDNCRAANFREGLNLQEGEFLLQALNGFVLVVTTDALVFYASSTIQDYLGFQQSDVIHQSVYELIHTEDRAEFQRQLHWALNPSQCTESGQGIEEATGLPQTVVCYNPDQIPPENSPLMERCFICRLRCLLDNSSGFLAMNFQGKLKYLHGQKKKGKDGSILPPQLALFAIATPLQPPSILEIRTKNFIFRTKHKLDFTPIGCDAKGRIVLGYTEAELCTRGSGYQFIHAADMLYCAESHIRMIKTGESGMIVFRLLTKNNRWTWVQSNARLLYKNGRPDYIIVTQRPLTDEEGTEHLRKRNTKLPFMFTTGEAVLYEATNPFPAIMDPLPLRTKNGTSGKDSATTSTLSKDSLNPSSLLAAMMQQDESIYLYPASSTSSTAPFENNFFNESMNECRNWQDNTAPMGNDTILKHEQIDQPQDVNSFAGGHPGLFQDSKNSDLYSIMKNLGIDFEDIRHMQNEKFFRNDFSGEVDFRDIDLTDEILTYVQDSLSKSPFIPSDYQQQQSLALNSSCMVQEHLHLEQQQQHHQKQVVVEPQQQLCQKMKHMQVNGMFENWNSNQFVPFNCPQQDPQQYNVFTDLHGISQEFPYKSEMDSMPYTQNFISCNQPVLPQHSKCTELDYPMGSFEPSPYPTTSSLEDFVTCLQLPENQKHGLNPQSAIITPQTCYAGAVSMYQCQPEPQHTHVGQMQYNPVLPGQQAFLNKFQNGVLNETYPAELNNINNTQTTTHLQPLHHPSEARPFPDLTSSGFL
PfM18AAP inh-1: PfM18AAP enzyme inhibition | recombinant PfM18AAP, H-Glu-NHMec fluorogenic cleavage | inhibition, % at 7.35 µM | actives 1.2% (n = 290,000);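 active = inhibition above the campaign mean inhibition over all tested compounds plus 3 SD, cut at about 28% in these data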;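 note: 0% = plate median of test compound wells and 100% = 2 mM ZnCl2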
GAA850 FXN act: increases GAA850 frataxin promoter reporter activity. HEK293 lucGAA850 FXN promoter luciferase reporter, 24 h; percent of 10 µM SAHA response. actives 0.56% (n = 360,000). activation, % at 6 µM. AID 540364;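 active = activation above the average of all compounds screened plus 3 SD, cutoff fixed separately per campaign, cut at about 7.5% in these data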;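 note: 0% = DMSO wells and 100% = 10 µM SAHA wells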
SENP1 inh: SENP1 (human) catalytic domain inhibition; AID 624204; actives 0.21% (n = 360,000); recombinant SENP1 catalytic domain, CyPet-SUMO1-YPet FRET cleavage; inhibition, % at 10 µM;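 active = inhibition at least 30% at 10 µM, raw YFP signal under a set limit, fluorescence ratio 0.5 to 1.5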;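 note: 0% = enzyme with DMSO and 100% = no enzyme wells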
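Assay system: hSENP1 catalytic domain, recombinant. Amount: SENP1 enzyme, 20 pM final. Schedule: 50 min reaction, RT, dark. Technique: FRET, CFP and YFP emission. Control set: no-enzyme wells low, DMSO-plus-enzyme wells high control.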
PfM18AAP inh-2: confirmation of Plasmodium falciparum M18 aspartyl aminopeptidase inhibitors; shares compounds with PfM18AAP inh-1; recombinant PfM18AAP, H-Glu-NHMec fluorogenic cleavage; inhibition, % at 7.35 µM; actives 28% (n = 2,400);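 active = mean inhibition over replicate wells above the hit cutoff set for the earlier primary screen, cut at about 29% in these data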;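 note: 0% = median of test compound wells and 100% = 2 mM ZnCl2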
CTSL1 counter-2: counter-screen for PFM18AAP inhibitors: confirmation of human cathepsin L inhibitors; 2,400 tested, under 10 active; AID 2178; purified cathepsin L1, Z-Leu-Arg-MCA fluorescence; inhibition, % at 5.96 µM; shares compounds with PfM18AAP inh-1;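 active = average inhibition across replicates above the hit cutoff set in the earlier primary screen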;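 note: 0% = median of test compound wells and 100% = Z-Phe-Ala-diazomethylketone 1 µM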
* = called active by the depositor; ? = inconclusive; / = no result given.

SMILES	CTSL1 counter-1	HDAC3 inhib	AHR act	PfM18AAP inh-1	GAA850 FXN act	SENP1 inh	PfM18AAP inh-2	CTSL1 counter-2
CSc1cccc(NC(=O)CCc2ccccc2)c1	-1.8	-1.9	13.7	-9.3	3.2	2.0	/	/
Oc1c(C=C2N=c3ccccc3=N2)sc(=S)n1-c1ccc(F)cc1	-0.3	3.7	14.9	37.6*	-0.1	7.1	-16.9	1.6
O=C1CSCC(=O)N1c1ccccc1	-6.2	-2.4	1.7	-6.0	-1.4	1.7	/	/
C/C(=N\NC(=O)c1cccc(N/N=C(\C)c2cc(O)ccc2O)c1)c1cc(O)ccc1O	0.1	-0.3	15.5	40.3*	4.1	25.2	42.0*	-3.0
Cc1ccc(C(=O)Nn2cnnc2)c(Cl)c1	-0.8	2.0	2.9	49.3*	2.7	-0.5	41.8*	-6.0
CCOC(=O)N1CCN(c2ccc(O)cc2)CC1	-1.7	4.6	3.0	38.8*	0.1	1.8	-9.7	3.6
O=C(O)c1ccc2nc(-c3ccco3)c(-c3ccco3)nc2c1	/	/	/	35.5*	-0.9	-28.4	-1.4	4.0
CCC(=O)N1c2ccc(S(=O)(=O)NCCc3ccc(OC)c(OC)c3)cc2CC1C (centres undefined)	-6.8	5.3	2.5	4.5	0.7	-1.0	/	/
CCC(CC)c1nnc(NC(=O)c2ccc3c(c2)OCO3)s1	-1.6	3.8	63.5*	36.3*	4.4	1.8	-27.2	1.2
CN(C)c1ccc(NC(N)=S)cc1	-3.2	0.3	-0.9	49.1*	1.4	0.0	19.5	-3.1
COC(=O)C1(C(=O)OC)C/C=C\CN(S(=O)(=O)c2ccccc2[N+](=O)[O-])CC1	/	/	/	/	/	2.8	/	/
C/C(=C\C(=O)c1ccc(C)o1)Nc1ccc2c(c1)OCO2	-2.9	3.8	13.7	6.6	0.4	-15.1	/	/
COc1cc(/C=N/Nc2nc(Nc3ccc(C)cc3)nc(-n3nc(C)cc3C)n2)cc(OC)c1OC	-0.1	-0.1	33.0	-4.9	-7.9	2.8	/	/
COc1ccc(C(=O)Nn2cnnc2)cc1OC	4.1	0.9	2.1	43.1*	2.2	0.7	25.5	-1.3
NC(=O)C1Cc2ccccc2CN1C(=O)c1nn(Cc2ccccc2)c(=O)c2ccccc12 (centres undefined)	/	0.8	1.5	/	2.0	0.5	/	/
COc1ccc(Cc2nnc(N/N=C/c3ccc(O)cc3O)[nH]c2=O)cc1OC	0.9	16.4	5.4	39.1*	1.2	-0.9	45.6*	1.1
N#CC1=C2SCN(c3ccccc3)CN2C(=O)CC1c1ccccc1Cl (centres undefined)	2.9	-0.1	12.9	20.9	2.0	-1.5	/	/
Oc1c(/C=N/c2ncn[nH]2)ccc2ccccc12	-2.6	-1.2	19.6	63.7*	-2.2	-22.7	52.1*	-4.1
O=C(Cc1ccccc1)NN1C(=O)/C(=C/c2ccc(C(=O)O)cc2)SC1=S	-1.0	15.4	-3.7	34.3*	2.9	1.5	-27.5	5.8
CCCC(=O)Nc1ccc(C(=O)N/N=C2\CC(=O)CC(C)(C)C2)cc1	1.3	5.7	0.2	39.0*	-3.3	-13.9	-3.0	2.7
Brc1ccc2nc(CSc3ncn[nH]3)cn2c1	1.2	-1.7	7.4	66.0*	1.0	-1.0	29.6*	3.0
C/C(=N\NC(N)=O)c1ccc(Cl)s1	-1.0	3.8	1.0	-1.6	1.9	-0.1	/	/
CN(C)C(=S)Nc1nc2ccccc2s1	/	/	/	46.4*	2.5	2.1	-15.0	5.2
CCOC(=O)c1c(C)oc2c(CC(=O)c3ccccc3)c(Cl)c(O)c(O)c12	0.6	-7.8	0.3	44.6*	0.8	-1.7	24.2	3.1
CC1CN(C(=O)c2ccccc2NS(=O)(=O)c2ccc(Cl)cc2)CC(C)O1 (centres undefined)	/	1.2	-0.3	/	-0.2	3.4	/	/
SMILES	CTSL1 counter-1	HDAC3 inhib	AHR act	PfM18AAP inh-1	GAA850 FXN act	SENP1 inh	PfM18AAP inh-2	CTSL1 counter-2
COc1cccc(NC(=O)c2oc3ccccc3c2NC(C)=O)c1	1.0	1.8	29.2	-20.2	4.3	0.3	/	/
Cc1c(C(=O)NC(C)c2ccccn2)oc2c(Cl)cccc12 (centres undefined)	/	/	/	/	2.2	-1.4	/	/
CC(=O)c1sc(-c2ccccn2)nc1C	2.1	-4.0	0.5	5.8	/	/	/	/
COc1cc(NC(=O)c2ccc3c(c2)S(=O)(=O)N=C2CCCCCN23)cc(OC)c1	-2.0	1.1	9.9	/	0.7	0.0	/	/
Cc1ccc(N2CCN(C(=O)C(=O)c3ccc(F)c(F)c3)CC2)cc1	/	/	/	/	/	1.1	/	/
O=C(CCC1CCCCC1)Nc1ccccc1O	-1.1	6.2	-6.2	-2.2	4.1	0.4	/	/
CCOC(=O)c1[nH]c2c(c1C)C(=O)CC(c1ccco1)C2 (centres undefined)	3.0	-1.7	10.3	-17.6	0.5	-7.4	/	/
COc1cc(C(=O)N2C[C@@H]3CCC[C@H]2C3)ccc1OC1CCN(C(C)=O)CC1	0.7	-2.1	2.0	-4.3	-0.5	0.1	/	/
CCOC(=O)CN1NC2(CCCC(C)C2)NC1=S (centres undefined)	0.8	5.7	8.1	42.9*	0.3	2.4	-51.8	-0.8
Cn1ccnc1C(O)c1ccccc1 (centres undefined)	1.3	0.7	1.5	-15.1	-0.1	0.5	/	/
Cc1ccc(/C=C2\SC(=S)N(/N=C/c3cc([N+](=O)[O-])ccc3O)C2=O)o1	10.9	10.1	9.2	40.2*	1.7	22.7	-4.9	6.8
Cc1ccnc(NC(=S)N2CCN(c3cccc(C(F)(F)F)c3)CC2)c1	3.2	5.2	-1.6	39.0*	-1.8	-1.7	-20.0	7.4
COc1ccc(NC(=O)C(c2ccccc2F)n2c(=O)c(-c3cc4ccccc4[nH]3)nc3ccccc32)cc1 (centres undefined)	/	/	/	/	/	-17.5	/	/
Cc1ccc2nc(NC(=S)NC(=O)c3ccco3)sc2c1	-2.2	-2.2	8.8	10.8	1.6	-8.3	/	/
COc1cc(CNc2ccc(CNc3ncn[nH]3)cc2)ccc1OCc1ccccc1	0.1	-3.7	0.3	46.6*	3.5	-0.2	-4.9	4.4
C[C@@H]1COc2cc(N3CCC[C@H]3CO)ccc2S(=O)(=O)N1	/	/	/	/	/	-0.1	/	/
CCN=c1scc(C)n1/N=C/c1ccsc1	6.4	4.3	27.9	4.9	0.9	0.6	/	/
COC(=O)Cn1c2ccc(C)cc2c2nc3ccccc3nc21	/	/	/	6.3	2.7	-30.9	/	/
Cc1ccccc1N1CCN(Cc2cc3c(cc2[N+](=O)[O-])OCO3)CC1	1.5	-3.6	1.2	35.1*	-0.2	0.9	-26.4	-1.4
Cc1ccc(/C=N/Nc2cn[nH]c(=O)n2)o1	3.3	0.1	22.2	48.3*	4.1	-0.4	5.2	3.5
COc1ccc(NC2CCCN(C(=O)c3cc4ncccn4n3)C2)cc1 (centres undefined)	-3.8	1.2	3.9	12.8	1.7	-2.5	/	/
COc1cc(/C=N/Nc2nc(C)nc3c2cnn3-c2ccccc2)ccc1O	/	/	/	32.8*	-9.8	-38.6	-26.3	0.1
